Experimental data taken from publication PMC7750258 (Progress in neuro-psychopharmacology & biological psychiatry, 2020).
Like-named read-outs stand apart in the source and are kept apart here.

Tests used:
ICR mice [1] = assay: Cannabinoid tetrad: locomotor activity; type: in vivo; conditions: female and male ICR mice, i.p., 10 min session 30 min after injection
ICR mice [2] = assay: Cannabinoid tetrad: rectal temperature; type: in vivo; conditions: for effect on body temperature: ICR mice of both sexes; for Body Temperature ED50 (± SEM): i.p., n=6, maximal effect −6°C
Procedure, shortened: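 Adult drug-naïve ICR mice of both sexes (n=6 per sex per dose) received vehicle or test compound. Baseline rectal temperature was taken before injection. Temperature was re-measured immediately after a 10 min locomotor session that began 30 min post-injection. […] It came from least-squares linear regression on the linear part of the dose-effect curve against log10 dose.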

C57BL/6J mice = assay: THC drug discrimination in mice; type: in vivo; conditions: for ED50 (± SEM), THC drug discrimination: compound alone, i.p. 30 min pre-session; for substitution for the THC training dose: mice of both sexes
ICR mice [3] = assay: Cannabinoid tetrad: ring immobility; type: in vivo; conditions: for effect on ring immobility: ICR mice of both sexes; for Ring Immobility ED50 (± SEM): i.p., n=6, maximal effect 100% immobility
Procedure, shortened: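 Drug-naïve adult ICR mice, males and females (n=6 per sex per dose), were dosed with vehicle or test compound. At 50 min post-injection each mouse was placed on an elevated ring. Time spent immobile over 5 min was divided by 300 s and multiplied by 100 to give percent immobility.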

rats = conditions: ref Tseng and Craft (2001); cited from earlier work
CB1 receptor [4] = biological target: T1, CB1 receptor (Mus musculus, UniProt P47746); assay: [3H]CP55,940 displacement binding in mouse cerebellar membranes; set-up: species or system ICR mice; conditions: read-out: CB1 Binding Affinity (Ki in nM), cerebellum, N = 4 / value
T1 sequence (P47746 whole entry): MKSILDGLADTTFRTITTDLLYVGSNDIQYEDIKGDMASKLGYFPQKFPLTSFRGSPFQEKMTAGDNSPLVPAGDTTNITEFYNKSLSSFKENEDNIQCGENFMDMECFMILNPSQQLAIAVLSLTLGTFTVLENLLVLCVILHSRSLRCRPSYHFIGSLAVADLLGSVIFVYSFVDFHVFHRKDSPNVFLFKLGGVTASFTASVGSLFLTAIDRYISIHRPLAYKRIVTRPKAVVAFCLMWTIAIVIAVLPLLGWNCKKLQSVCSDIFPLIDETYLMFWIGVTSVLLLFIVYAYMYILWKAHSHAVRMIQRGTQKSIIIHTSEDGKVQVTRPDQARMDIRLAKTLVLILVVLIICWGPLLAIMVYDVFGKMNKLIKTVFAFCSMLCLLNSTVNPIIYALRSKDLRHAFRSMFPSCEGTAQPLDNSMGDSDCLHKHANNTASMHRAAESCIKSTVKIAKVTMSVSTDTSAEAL

CB1 receptor [5] = biological target: CB1 receptor (Rattus norvegicus, UniProt P20272); assay: Agonist-stimulated [35S]GTPγS binding in rat cerebellar membranes; type: biochemical, Sprague-Dawley rats; conditions: rat cerebellum, both sexes
CB1 receptor (Rattus norvegicus, UniProt P20272), sequence (P20272 whole entry): as the sequence (P47746 whole entry) above, with D95E counted along it

CB1 receptor [6] = biological target: T1, CB1 receptor; assay: Agonist-stimulated [35S]GTPγS binding in mouse cerebellar membranes; type: biochemical, ICR mice; conditions: mouse cerebellum, both sexes
Sprague-Dawley rats = assay: THC drug discrimination in rats; type: in vivo
[7] = ref Huestis, 2007; Mazur et al., 2009; cited from earlier work

11-OH-Δ^9-tetrahydrocannabinol [11-OH-THC]
effect on locomotor activity (ICR mice [1]): Neither drug significantly decreased locomotor activity
effect on body temperature (ICR mice [2]): decreases in body temperature
greater potency than THC, hypothermia (ICR mice [2]; ICR mice, range across sexes): 7- to 31 fold
Body Temperature ED50 (± SEM) (ICR mice [2]; female ICR mice): 0.19 (0.006–6.1)
Body Temperature ED50 (± SEM) (ICR mice [2]; male ICR mice): 0.70 (0.22–2.26)
greater potency than THC in THC drug discrimination (C57BL/6J mice; C57Bl/6J mice, range across sexes): 7- to 9 fold
more potent than THC in THC drug discrimination (C57BL/6J mice; female mice): 7 fold
response rate compared to vehicle (C57BL/6J mice; female mice, subset n=8): but not in females
ED50 (± SEM), THC drug discrimination (C57BL/6J mice; female mice, subset n=8): 0.28 mg/kg
more potent than THC in THC drug discrimination (C57BL/6J mice; male mice): 9 fold
response rate compared to vehicle (C57BL/6J mice; male mice, subset n=8): significantly decreased by 3 mg/kg 11-OH-THC
ED50 (± SEM), THC drug discrimination (C57BL/6J mice; male mice, subset n=8): 0.24 mg/kg
substitution for the THC training dose (C57BL/6J mice): dose-dependently substituted for THC
effect on ring immobility (ICR mice [3]): clear and significant dose-dependent increases in ring immobility
greater potency than THC, catalepsy (ICR mice [3]; ICR mice, range across sexes): 7- to 15 fold
Ring Immobility ED50 (± SEM) (ICR mice [3]; female ICR mice): 0.16 (out of range)
Ring Immobility ED50 (± SEM) (ICR mice [3]; male ICR mice): 0.57 (0.07–4.57)
potency in female vs male rats (rats): about twice as potent in female than male rats

CCCCCCC(C)(C)c1ccc([C@@H]2C[C@H](O)CC[C@H]2CCCO)c(O)c1 [CP55,940]
Ki (CB1 receptor [4]; female mice): 0.48 nM
Ki (CB1 receptor [4]; male mice): 0.56 nM

CCCCCc1cc(O)c2c(c1)OC(C)(C)[C@@H]1CCC(C)=C[C@@H]21 [THC, Δ^9-tetrahydrocanabinol]
functional character in [35S]GTPγS assay (CB1 receptor [5]): partial agonists
effect on locomotor activity (ICR mice [1]): Neither drug significantly decreased locomotor activity
effect on body temperature (ICR mice [2]): decreases in body temperature
response rate compared to vehicle (C57BL/6J mice; all mice (15 female, 20 male), first and second THC dose-effect curves): significantly increased overall responding across both sexes at doses of 3 and 5.6 mg/kg during the first test and over a dose range of 3–10 mg/kg during the second test
response rate compared to vehicle (C57BL/6J mice; female mice, subset n=8): but not in females
response rate compared to vehicle (C57BL/6J mice; male mice, subset n=8): significantly decreased by 30 mg/kg THC
substitution for the THC training dose (C57BL/6J mice): dose-dependently substituted for the 5.6 mg/kg training dose
effect on ring immobility (ICR mice [3]): clear and significant dose-dependent increases in ring immobility
functional character in [35S]GTPγS assay (CB1 receptor [6]): partial agonists
more potent in female than in male rats (Sprague-Dawley rats; THC drug discrimination): 2.8 fold
substitution for the THC training dose (Sprague-Dawley rats; rats of both sexes): dose-dependently substituted for the 1.7 mg/kg training dose in both sexes
response rate compared to vehicle (Sprague-Dawley rats; rats, both sexes): 3 mg/kg THC significantly decreased overall responding across both sexes

CCCCCc1cc(O)c2c(c1)OC(C)(C)[C@@H]1CCC(C(=O)O)=C[C@@H]21 [THC-COOH, 11-nor-9-carboxy-Δ^9-tetrahydrocannabinol]
cannabimimetic effects [7]: lacks cannabimimetic effects

Cc1c(C(=O)NN2CCCCC2)nn(-c2ccc(Cl)cc2Cl)c1-c1ccc(Cl)cc1 [rimonabant, 5-(4-chlorophenyl)-1-(2,4-dichlorophenyl)-4-methyl-N-(piperidin-1-yl)-1H-pyrazole-3-carboxamide]
rightward shift of THC dose-effect curve (C57BL/6J mice; 1 mg/kg antagonist i.p. 10 min before THC, both sexes): ~ 7 fold
effect of antagonist on substitution by 1 mg/kg 11-OH-THC (C57BL/6J mice; 1 mg/kg rimonabant or 3 mg/kg SR144528 i.p. 10 min prior, n=8/sex): blocked maximal substitution produced by 1 mg/kg 11-OH-THC
response rate compared to vehicle (C57BL/6J mice; male mice, subset n=8): significantly suppressed compared to vehicle alone treatment
